The test system of assay [1] is Class IIa HDACs. Put plainly: class-distinguishing fluorogenic substrates whole-cell assay, class IIa, HT-29. Format: cell-based. Conditions: read-out: IC50 Class-IIa, HT-29 cells, Boc-Lys-TFA substrate.
Assay [2] concerns Class I/IIb HDACs. The experiment in a line: class-distinguishing fluorogenic substrates whole-cell assay, class I/IIb, HT-29. The assay is classed as cell-based. Conditions: read-out: IC50 Class-I/IIb, HT-29 cells, Boc-Lys-Ac substrate.
Assay [3] deals with Class I/IIb HDACs. The experiment in a line: class-distinguishing fluorogenic substrates whole-cell assay, class I/IIb, L3.6. Format: cell-based. Conditions: read-out: IC50 Class I/IIb HDACs, L3.6 cells. A digest of the protocol:
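Whole cells incubated with 200 µM Boc-Lys-Ac (class-I/IIb selective substrate) in RPMI without phenol red plus 0.1% FBS, 3 h at 37 °C. Test compound given as an 11-point curve at 5% final DMSO; 5 µM trichostatin A served as positive control and DMSO alone as negative control. Trypsin developer (2.5 mg/mL, with tween 80) added for 1 h to lyse cells and release fluorophore. Read at ex 360 / em 460 nm; IC50 by nonlinear fit.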

Assay [4] deals with Other HDACS. Put plainly: fluorogenic assay against recombinant HDAC proteins, other HDACs. Format: biochemical, human. Conditions: read-out: IC50 Other HDACS. The essentials:
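Recombinant human HDACs screened with commercial fluorogenic enzyme assay kits, following the manufacturer protocol, at 9 dilutions of test compound. Fluorescence read on a microplate reader. IC50 from nonlinear curve fit of % HDAC activity inhibition vs compound concentration.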

Assay [5] concerns indigenous class-IIa HDACs. Conditions: read-out: IC50 binding to indigenous class-IIa HDACs; THP-1 cells; ref [19]; cited from earlier work.
For assay [6], the system named is HDAC4. Conditions: read-out: IC50 HDAC4 non-cell-based inhibition; ref [19],[20]; cited from earlier work.
The subject of assay [7] is HDAC5. Conditions: read-out: IC50 HDAC5 non-cell-based inhibition; ref [19],[20]; cited from earlier work.
The subject of assay [8] is HDAC9. Conditions: in words; ref [19],[20]; cited from earlier work.

We go through two compounds from PMC8919062 (European journal of medicinal chemistry, 2021).

Consider “N-(3-(benzylamino)-2,2-dimethyl-3-oxopropyl)-4-(5-(trifluoromethyl)-1,2,4-oxadiazol-3-yl)benzamide [Compound 10]”, for which the IC50 in assay [1] was 933 ± 260 nM; in assay [2] it was greater than 15000 nM.
For the compound `CC(C)(CNC(=O)c1cccc(-c2noc(C(F)(F)F)n2)c1)c1coc(-c2ccccc2)n1` [TMP195], the IC50 in assay [3] is greater than 5000 nM; in assay [4] it was greater than 5000 nM; in assay [5], 300 nM; in assay [6], greater than 100 nM; in assay [7], greater than 100 nM. Further, the “IC50 HDAC9 non-cell-based inhibition” value in assay [8] is listed as “low nM range”.
